Experiment [1] has as its target Delta-type opioid receptor (Mus musculus) (UniProt P32300). Description: Inhibition of [D-Ala2,D-Leu5]-enkephalin (DADLE) activity in the electrically stimulated mouse vas deferens. In outline:
(§1)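 Antagonism in electrically stimulated smooth muscle, hydrochloride salts. Test ligand 100 nM preincubated for 15 min before the standard agonist: DADLE (δ) in mouse vas deferens, morphine (μ) and ethylketazocine (κ) in guinea pig ileal longitudinal muscle. IC50 ratio = agonist IC50 with test compound / control agonist IC50. Ke (nM) = [antagonist]/(IC50 ratio − 1).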

For experiment [2], the target named is Mu-type opioid receptor (Cavia porcellus) (UniProt P97266). As to the kind of experiment: Compound was tested for opioid antagonist activity in the electrically stimulated GPI preparation, against morphine (Opioid receptor mu 1). Format: functional. Put shortly: as §1
Chain of Mu-type opioid receptor (Cavia porcellus) (P97266 whole entry): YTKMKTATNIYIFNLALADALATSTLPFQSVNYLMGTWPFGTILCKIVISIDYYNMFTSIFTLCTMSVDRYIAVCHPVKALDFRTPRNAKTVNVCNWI
The species named for experiment [3] is Mus musculus. As to the kind of experiment: (§2) Compound was tested for opioid agonist activity in the electrically stimulated mouse vas deferens(MVD). Format: functional. Put shortly:
(§3)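 Electrically stimulated guinea pig ileal longitudinal muscle or mouse vas deferens, hydrochloride salts. Weak agonists tested at a single 1 μM concentration, reported as percent of maximal response (±SE). Full agonists run at four to six concentrations to give a concentration-response curve compared with a standard agonist in the same tissue. IC50 = agonist concentration giving half-maximal response; a negative value means enhanced twitch amplitude.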

Experiment [4] is filed under the species Cavia porcellus. Description: (§4) Compound was tested for opioid agonist activity in the electrically stimulated guinea pig ileal longitudinal muscle(GPI). The experiment is classed as functional, Muscle tissue. In outline: as §3
Experiment [5] has as its target Kappa-type opioid receptor (Cavia porcellus) (UniProt P41144). As to the kind of experiment: Antagonist activity against electrically stimulated guinea pig ileum Opioid receptor kappa 1. The experiment is classed as functional, tissue-based. Put shortly: as §1
For experiment [6], the species on record is Cavia porcellus. The experiment is described as §4. Format: functional, organism-based. The following applies: Muscle tissue. Put shortly: as §3
The species entered for experiment [7] is Mus musculus. The description is as §2. The experiment is classed as functional, organism-based. In outline:
as §3

Chain of Kappa-type opioid receptor (Cavia porcellus) (P41144 whole entry): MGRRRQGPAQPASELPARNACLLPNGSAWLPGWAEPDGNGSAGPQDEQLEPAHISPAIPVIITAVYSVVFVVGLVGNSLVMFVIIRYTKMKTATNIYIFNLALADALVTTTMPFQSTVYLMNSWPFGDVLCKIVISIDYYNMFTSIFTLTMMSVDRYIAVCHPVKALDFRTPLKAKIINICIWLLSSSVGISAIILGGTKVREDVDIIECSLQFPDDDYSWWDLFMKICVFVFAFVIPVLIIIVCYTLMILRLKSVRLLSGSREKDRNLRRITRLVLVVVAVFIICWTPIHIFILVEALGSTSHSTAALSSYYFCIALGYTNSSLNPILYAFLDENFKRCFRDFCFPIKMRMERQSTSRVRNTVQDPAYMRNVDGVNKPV
Chain of Delta-type opioid receptor (Mus musculus) (P32300 whole entry): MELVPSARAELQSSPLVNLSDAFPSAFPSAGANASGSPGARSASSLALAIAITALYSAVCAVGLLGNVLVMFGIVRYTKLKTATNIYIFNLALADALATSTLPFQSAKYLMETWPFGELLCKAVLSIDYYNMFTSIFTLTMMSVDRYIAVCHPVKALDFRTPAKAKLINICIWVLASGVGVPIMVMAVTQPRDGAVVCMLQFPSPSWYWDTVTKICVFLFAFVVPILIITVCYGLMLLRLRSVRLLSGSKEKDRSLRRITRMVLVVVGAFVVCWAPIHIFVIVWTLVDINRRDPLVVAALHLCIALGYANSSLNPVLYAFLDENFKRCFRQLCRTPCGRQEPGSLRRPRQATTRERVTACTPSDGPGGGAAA

Regarding `CC(=O)O[C@H]1[C@@H](c2ccccc2)CC2[C@H]3Cc4ccc(O)c5c4[C@@]2(CCN3C)[C@H]1O5` (some centres not stated), the IC50 ratio in experiment [1] was found to be 1.02; in experiment [2], 0.9; in experiment [5], 1.08. Besides, the Max response in the experiment listed under Mus musculus [3] turned out to be 34.3%; in the experiment filed under Cavia porcellus [4] it was 24%.
Turning to `O=[N+]([O-])c1cccc([C@H]2CC3[C@H]4Cc5ccc(O)c6c5[C@@]3(CCN4C3CC3)[C@@H](O6)[C@H]2O)c1` (some centres not stated), the IC50 ratio in experiment [1] came to 4.17.
The IC50 is the midpoint of a concentration-inhibition curve. Turning to `CC(=O)O[C@H]1[C@@H](c2ccccc2)CC2[C@H]3Cc4ccc(O)c5c4[C@@]2(CCN3C2CC2)[C@H]1O5` (some centres not stated), in experiment [1], the IC50 ratio amounted to 6.38. In the experiment listed under Mus musculus [3], this compound yielded a Max response of 21.1%. In the experiment listed under Cavia porcellus [6], the IC50 is 118 nM.
For the compound `CN1CC[C@]23c4c5ccc(O)c4O[C@H]2C(=O)C(c2ccccc2)(c2ccccc2)CC3[C@H]1C5` (some centres not stated), the IC50 ratio in experiment [1] was found to be 2.34; in experiment [2], 1.69; in experiment [5], 1.01. Besides, the Max response is 5.4% in the experiment listed under Mus musculus [3] and 9.7% in the experiment listed under Cavia porcellus [4].
Consider `CN1CC[C@]23c4c5ccc(O)c4O[C@H]2[C@@H](O)[C@@H](c2ccc(Br)cc2)CC3[C@H]1C5` (some centres not stated), for which the figures for the IC50 ratio in experiment [1], in experiment [2] and in experiment [5] were 1.17, 1.2 and 1.76, respectively. The results for the Max response in the experiment filed under Mus musculus [3] and in the experiment filed under Cavia porcellus [4] were 15.2% and 10%, respectively.
On to `Oc1ccc2c3c1O[C@H]1c4[nH]c5ccccc5c4C[C@@]4(O)[C@@H](C2)N(CC2CC2)CC[C@]314` [NALTRINDOLE], for which the values for the Ke in the experiment filed under Mus musculus [3] and in the experiment filed under Cavia porcellus [4] were 0.13 nM and 29 nM, respectively.
As for `CN1CC[C@]23c4c5ccc(O)c4O[C@H]2[C@@H](O)[C@@H](c2ccccc2)CC3[C@H]1C5` (some centres not stated), the values for the IC50 ratio in experiment [2] and in experiment [5] were 1.85 and 1.9, respectively. Further, the Max response in the experiment listed under Cavia porcellus [4] was 23.2%. Also, the IC50 in the experiment listed under Mus musculus [7] came to 178 nM.
As for `O=C1[C@@H](c2ccccc2)C[C@H]2[C@H]3Cc4ccc(O)c5c4[C@@]2(CCN3C2CC2)[C@H]1O5`, the IC50 ratio in experiment [1] amounted to 17.6.
Turning to `Oc1ccc2c3c1O[C@H]1[C@@H](O)[C@@H](c4ccccc4)CC4[C@@H](C2)N(C2CC2)CC[C@@]341` (some centres not stated), in experiment [1], the IC50 ratio came to 3.03.
In the case of `CN1CC[C@]23c4c5ccc(O)c4O[C@H]2C(=O)[C@@H](c2ccccc2)C[C@H]3[C@H]1C5`, the IC50 ratio in experiment [1] was 0.97; in experiment [2], 1.05; in experiment [5], 0.75. In addition, the Max response is recorded as 29.2% in the experiment filed under Mus musculus [3] and 53.9% in the experiment listed under Cavia porcellus [4].
Regarding `CN1CC[C@]23c4c5ccc(O)c4O[C@H]2[C@@H](O)[C@@H](c2cccc([N+](=O)[O-])c2)CC3[C@H]1C5` (some centres not stated), the IC50 ratio in experiment [1] came to 0.99; in experiment [2], 0.34; in experiment [5] it was 1.05. In addition, the Max response is on record as 56.1% in the experiment listed under Mus musculus [3] and 49.3% in the experiment filed under Cavia porcellus [4].

Source of the values: ChEMBL document CHEMBL1131607, “Synthesis of 7-arylmorphinans. Probing the "address" requirements for selectivity at opioid delta receptors” (J Med Chem, 1998).
